Measured values from ChEMBL document CHEMBL1123018, “7 alpha-substituted derivatives of androstenedione as inhibitors of estrogen biosynthesis” (J Med Chem, 1985).

Tests used:
Aromatase [1] = target: T1, Aromatase (Homo sapiens, UniProt P11511); assay: Inhibition of Cytochrome P450 19A1 at 1.25 uM
T1 sequence (P11511 whole entry): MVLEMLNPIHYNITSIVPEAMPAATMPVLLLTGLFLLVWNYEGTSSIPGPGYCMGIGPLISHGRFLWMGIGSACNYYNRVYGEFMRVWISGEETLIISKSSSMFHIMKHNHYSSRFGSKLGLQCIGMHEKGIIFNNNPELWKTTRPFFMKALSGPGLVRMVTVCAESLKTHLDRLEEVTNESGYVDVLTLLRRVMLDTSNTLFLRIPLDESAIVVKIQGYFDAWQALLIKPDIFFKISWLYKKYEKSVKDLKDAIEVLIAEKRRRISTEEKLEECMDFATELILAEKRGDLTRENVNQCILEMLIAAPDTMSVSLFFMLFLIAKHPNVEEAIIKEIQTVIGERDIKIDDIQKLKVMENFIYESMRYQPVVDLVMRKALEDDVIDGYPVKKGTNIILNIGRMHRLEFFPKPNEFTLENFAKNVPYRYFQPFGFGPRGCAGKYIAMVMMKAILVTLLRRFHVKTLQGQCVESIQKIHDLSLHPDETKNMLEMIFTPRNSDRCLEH
In short: (§1)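 Aromatase source was lyophilized human placental microsomes, measured by tritiated water release. The substrate was 0.25 μM [1-³H]androstenedione (83% of the tritium in the β position), about 5 times the Km for this enzyme preparation. Inhibitor was tested at 0.25 μM or 1.25 μM with buffer and cofactors for 15 min. Ethyl acetate stopped the reaction.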

Aromatase [2] = target: T1, Aromatase; assay: Inhibition of Cytochrome P450 19A1 at 0.25 uM; in short: as §1

Row | SMILES | inhibition at 1.25 µM (Aromatase [1]) | inhibition at 0.25 µM (Aromatase [2])
1 | C[C@]12CCC(=O)C=C1C[C@@H](Sc1ccc(N)cc1)[C@@H]1[C@@H]2CC[C@]2(C)C(=O)CC[C@@H]12 | 85% | 51.6%
2 | C[C@]12CCC(=O)C=C1C[C@@H](Sc1ccc(F)cc1)[C@@H]1[C@@H]2CC[C@]2(C)C(=O)CC[C@@H]12 | 74.1% | 55.3%
3 | C[C@]12CCC(=O)C=C1C[C@@H](Sc1cccc(N)c1)[C@@H]1[C@@H]2CC[C@]2(C)C(=O)CC[C@@H]12 | 73.3% | 39.9%
4 | C[C@]12CCC(=O)C=C1C[C@@H](Sc1ccccc1)[C@@H]1[C@@H]2CC[C@]2(C)C(=O)CC[C@@H]12 | 66.8% | 62.7%
5 | C[C@]12CCC(=O)C=C1C[C@@H](SC1CCCCC1)[C@@H]1[C@@H]2CC[C@]2(C)C(=O)CC[C@@H]12 | 32.2% | 18.5%
6 | C[C@]12CCC(=O)C=C1C[C@@H](SCc1ccccc1)[C@@H]1[C@@H]2CC[C@]2(C)C(=O)CC[C@@H]12 | 69.8% | 33.5%
7 | C[C@]12CCC(=O)C=C1C[C@@H](Sc1ccc(Br)cc1)[C@@H]1[C@@H]2CC[C@]2(C)C(=O)CC[C@@H]12 | 80.8% | 47.3%
8 | Cc1ccc(S[C@@H]2CC3=CC(=O)CC[C@]3(C)[C@H]3CC[C@]4(C)C(=O)CC[C@H]4[C@H]23)cc1 | 24.9% | 7.83%
9 | CC(=O)c1ccc(S[C@@H]2CC3=CC(=O)CC[C@]3(C)[C@H]3CC[C@]4(C)C(=O)CC[C@H]4[C@H]23)cc1 | 84.4% | 55.7%
10 | C[C@]12CCC(=O)C=C1C[C@@H](Sc1ccc(I)cc1)[C@@H]1[C@@H]2CC[C@]2(C)C(=O)CC[C@@H]12 | 83.7% | 45%
11 | COc1ccc(S[C@@H]2CC3=CC(=O)CC[C@]3(C)[C@H]3CC[C@]4(C)C(=O)CC[C@H]4[C@H]23)cc1 | 36.7% | 7.93%
12 | C[C@]12CCC(=O)C=C1C[C@@H](Sc1ccc(Cl)cc1)[C@@H]1[C@@H]2CC[C@]2(C)C(=O)CC[C@@H]12 | 83.4% | 56.5%
13 | CCN(CC)c1ccc(S[C@@H]2CC3=CC(=O)CC[C@]3(C)[C@H]3CC[C@]4(C)C(=O)CC[C@H]4[C@H]23)cc1 | 53.2% | 11.7%
